Test results from ChEMBL document CHEMBL2202989, “New adamantane phenylalkylamines with σ-receptor binding affinity and anticancer activity, associated with putative antagonism of neuropathic pain” (J Med Chem, 2012).

Legend:
[1] = (§1) Growth inhibition of human NHDF cells after 48 hrs by SRB assay; format: cell-based; details: NHDF cells
Procedure, shortened: (§2)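 Cells grown in RPMI 1640 with 5% heat-inactivated FCS, 2 mM L-glutamine and antibiotics, 37 °C, 5% CO2. Seeded at 3500–30000 cells/well and left 24 h before dosing. DMSO solutions added at 10-fold dilutions from 100 to 0.01 μM for 48 h. Cells TCA-fixed and SRB-stained, absorbance read at 540 nm; GI50 derived against the time-zero plate.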

[2] = system: NHDF; assay: as §1; format: cell-based; details: nhdf, 48 h; procedure, shortened: as §2
[3] = system: U-251; assay: Growth inhibition of human U251 cells after 48 hrs by SRB assay; format: functional; details: U-251, 48 h; for CC50: read-out: LC50 (the source's name); procedure, shortened: as §2
[4] = system: BXPC-3; assay: Growth inhibition of human BxPC3 cells after 48 hrs by SRB assay; format: functional; details: BXPC-3, 48 h; procedure, shortened: as §2
[5] = Growth inhibition of human MSC cells after 48 hrs by SRB assay; format: cell-based; procedure, shortened: as §2
[6] = system: HCT-116; assay: Growth inhibition of human HCT116 cells after 48 hrs by SRB assay; format: functional; details: HCT-116, 48 h; procedure, shortened: as §2
[7] = system: MCF7; assay: Growth inhibition of human MCF7 cells after 48 hrs by SRB assay; format: functional; details: MCF7, 48 h; for CC50: read-out: LC50 (the source's name); procedure, shortened: as §2
[8] = system: DU-145; assay: Growth inhibition of human DU145 cells after 48 hrs by SRB assay; format: functional; details: DU-145, 48 h; for CC50: read-out: LC50 (the source's name); procedure, shortened: as §2
[9] = (§3) Growth inhibition of human HUVEC cells after 48 hrs by SRB assay; format: cell-based; details: HUVEC cells; procedure, shortened: as §2
[10] = system: HUVEC; assay: as §3; format: cell-based; details: huvec, 48 h; procedure, shortened: as §2
[11] = system: SK-HEP1; assay: Growth inhibition of human SKHEP1 cells after 48 hrs by SRB assay; format: functional; details: SK-HEP1, 48 h; for CC50: read-out: LC50 (the source's name); procedure, shortened: as §2
[12] = system: HCT-15; assay: Growth inhibition of human HCT15 cells after 48 hrs by SRB assay; format: functional; details: HCT-15, 48 h; for CC50: read-out: LC50 (the source's name); procedure, shortened: as §2
[13] = system: PC-3; assay: Growth inhibition of human PC3 cells after 48 hrs by SRB assay; format: functional; details: PC-3, 48 h; for CC50: read-out: LC50 (the source's name); procedure, shortened: as §2
[14] = system: OVCAR-5; assay: Growth inhibition of human OVCAR5 cells after 48 hrs by SRB assay; format: functional; details: OVCAR-5, 48 h; for CC50: read-out: LC50 (the source's name); procedure, shortened: as §2
[15] = system: HL-60(TB); assay: Growth inhibition of human HL-60(TB) cells after 48 hrs by SRB assay; format: functional; details: HL-60, 48 h; for CC50: read-out: LC50 (the source's name)
Procedure, shortened: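 Cells kept in RPMI 1640 with 5% FCS at 37 °C, 5% CO2, and seeded 24 h before dosing. Compound given from DMSO at 10-fold dilutions, 100 to 0.01 μM, for 48 h. Cells fixed with TCA, stained with SRB, absorbance read at 540 nm. GI50 taken from a time-zero plate.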

[16] = system: MIA PaCa-2; assay: Growth inhibition of human MIAPaCa2 cells after 48 hrs by SRB assay; format: functional; details: MIA PaCa-2, 48 h; for CC50: read-out: LC50 (the source's name); procedure, shortened: as §2
[17] = molecular target: Sigma non-opioid intracellular receptor 1 (Homo sapiens, UniProt Q99720); assay: Displacement of [3H]-(+)-pentazocine from sigma 1 receptor in human Jurkat cell membrane; format: cell membranes
Sigma non-opioid intracellular receptor 1, sequence (Q99720 whole entry): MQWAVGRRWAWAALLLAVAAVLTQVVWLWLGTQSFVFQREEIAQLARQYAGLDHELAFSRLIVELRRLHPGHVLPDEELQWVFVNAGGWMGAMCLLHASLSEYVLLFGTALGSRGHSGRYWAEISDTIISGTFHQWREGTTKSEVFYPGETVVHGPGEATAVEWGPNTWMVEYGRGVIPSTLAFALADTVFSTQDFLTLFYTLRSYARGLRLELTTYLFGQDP
Procedure, shortened: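 Jurkat cell membranes incubated with 8 nM [3H](+)-pentazocine and a range of test concentrations for 2 h at 22 °C in Tris-HCl buffer, pH 7.4. Nonspecific binding defined with 10 μM haloperidol. Run in triplicate.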

[18] = system: IGROV-1; assay: Growth inhibition of human IGROV1 cells after 48 hrs by SRB assay; format: functional; details: IGROV-1, 48 h; procedure, shortened: as §2
[19] = Displacement of [3H]1,3-di-otolylguanidine from sigma 2 receptor in rat cerebral cortex membranes; format: cell membranes, Membrane
Procedure, shortened: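 Rat cerebral cortex membranes incubated with 5 nM [3H]DTG plus 300 nM (+)-pentazocine to mask σ1 sites, together with a range of test concentrations, 2 h at 22 °C in Tris-HCl, pH 7.4. Nonspecific binding defined with 10 μM haloperidol.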

[20] = read-out: LC50 (the source's name)

| Structure (SMILES) | GI50 at 48 h [1] [µM] | LC50 [2] [µM] | TGI [2] [µM] | GI50 [3] [µM] | TGI [3] [µM] | CC50 [3] [µM] | GI50 [4] [µM] | LC50 [4] [µM] | TGI [4] [µM] | TGI [5] [µM] | GI50 [7] [µM] | TGI [7] [µM] | CC50 [7] [µM] | GI50 at 48 h [9] [µM] | LC50 [10] [µM] | TGI [10] [µM] | GI50 [11] [µM] | TGI [11] [µM] | CC50 [11] [µM] | GI50 [12] [µM] | further results |
| --- | --- | --- | --- | --- | --- | --- | --- | --- | --- | --- | --- | --- | --- | --- | --- | --- | --- | --- | --- | --- | --- |
| CCN1CCN(CCCc2ccc(C(c3ccccc3)C34CC5CC(CC(C5)C3)C4)cc2)CC1 (stereo not given) | 5.04 | 100 | 36.6 | 4.29 | 6.69 | 0.00909 | 5.3 | 0.1 | 10.6 | 8.69 | 3.05 | 5.87 | 0.00861 | 4.07 | 9.4 | 6.73 | 3.41 | 6.01 | 0.00861 | 4.09 | GI50 [6]: 3.29 µM; TGI [6]: 5.9 µM; CC50 [6, 20]: 0.00852 µM; GI50 [8]: 5.33 µM; TGI [8]: 8.5 µM; CC50 [8]: 0.0117 µM; TGI [12]: 7.64 µM; CC50 [12]: 0.0473 µM; GI50 [13]: 4.79 µM; TGI [13]: 7.84 µM; CC50 [13]: 0.0109 µM |
| CCN1CCN(Cc2ccc(C(c3ccccc3)C34CC5CC(CC(C5)C3)C4)cc2)CC1 (stereo not given) | 6.59 | 100 | 66.8 | 4.33 | 7.8 | 0.0685 | 4.33 | 0.00935 | 6.84 | 4.61 | 2.26 | 5.92 | 0.00958 | 1.14 | 9.54 | 5.34 | 5.9 | 24.3 | 0.0902 | 3.36 | GI50 [14]: 18.1 µM; TGI [14]: 43.8 µM; CC50 [14]: 0.07 µM; GI50 [15]: 0.00433 µM; TGI [15]: 0.00775 µM; CC50 [15]: 0.1 µM; GI50 [16]: 8.24 µM; TGI [16]: 43.7 µM; CC50 [16]: 0.0886 µM; GI50 [8]: 5.73 µM; TGI [8]: 46.1 µM; CC50 [8]: 0.1 µM; TGI [12]: 6.36 µM; CC50 [12]: 0.0094 µM; GI50 [13]: 7 µM; TGI [13]: 7.9 µM; CC50 [13]: 0.0624 µM |
| c1ccc(C(c2ccc(CN3CCNCC3)cc2)C23CC4CC(CC(C4)C2)C3)cc1 (stereo not given) | 3.66 | 9.73 | 6.69 | 3.41 | 5.92 | 0.00843 | 4.3 | 0.00951 | 6.9 | 3.14 | 2.45 | 5.51 | 0.00857 | 2.91 | 17.43 | 5.98 | 3.51 | 6.17 | 0.00884 | 3.28 | GI50 [15]: 0.00448 µM; TGI [15]: 0.00759 µM; CC50 [15]: 0.1 µM; GI50 [8]: 4.23 µM; TGI [8]: 17.8 µM; CC50 [8]: 0.0392 µM; TGI [12]: 5.76 µM; CC50 [12]: 0.00824 µM; GI50 [13]: 3.89 µM; TGI [13]: 7.52 µM; CC50 [13]: 0.0692 µM |
| CN1CCN(CCc2ccc(C(c3ccccc3)C34CC5CC(CC(C5)C3)C4)cc2)CC1 (stereo not given) | 4.18 | 100 | 8.07 | 3.37 | 6.09 | 0.00881 | 5.76 | 0.1 | 19.9 | 6.39 | 2.77 | 5.7 | 0.0086 | 3.32 | 9.6 | 6.46 | 3.69 | 6.36 | 0.00902 | 4.64 | IC50 [17]: 0.0029 µM; GI50 [18]: 4.29 µM; TGI [18]: 8.93 µM; CC50 [18, 20]: 0.0136 µM; GI50 [14]: 17.4 µM; TGI [14]: 29.3 µM; CC50 [14]: 0.0624 µM; GI50 [16]: 7.5 µM; TGI [16]: 36 µM; CC50 [16]: 0.0762 µM; IC50 [19]: 0.0801 µM; TGI [12]: 8.26 µM; CC50 [12]: 0.1 µM; GI50 [13]: 4.57 µM; TGI [13]: 9 µM; CC50 [13]: 0.0135 µM |
